In the library only some 2% were active in any assay of this set; here they are far more common.
VIM-2 inh: inhibitors of Pseudomonas aeruginosa VIM-2 metallo-beta-lactamase; inhibition, % at 5.6 µM; purified VIM-2, nitrocefin hydrolysis, epi-absorbance fluorescence; AID 1527; 0.89% of 290,000 active;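 active = inhibition above the mean of all tested compounds plus 3 SD, cutoff set per screening run, cut at about 7.5% in these data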;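 also: red hydrolysis product quenches plate fluorescence so inhibitors raise well fluorescence; 0% = enzyme with DMSO and 100% = DMSO without enzyme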
beta cell repl: inducers of beta-cell replication in MIN6 cells. 0.29% of 330,000 active. MIN6 cells proliferation, ATPlite luminescence, 48 h; cells starved in 0.2% serum; 100% = growth in 10% serum. proliferation, % at 10 µM;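 active = compounds whose signal lies at least 3.5 SD above the mean of all wells on their plate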;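 also: 0% = DMSO-treated cells in low-serum medium and 100% = 10% serum control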
IMP-1 inhibitor: blocks Pseudomonas aeruginosa IMP-1 metallo-beta-lactamase | AID 1556 | inhibition, % at 5.6 µM | 0.45% of 290,000 active | purified IMP-1, nitrocefin hydrolysis, epi-absorbance fluorescence;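 active = inhibition above the mean plus 3 SD of all compounds in the same screening run, cut at about 4.5% in these data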;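 also: 0% = IMP-1 with DMSO and 100% = DMSO wells lacking enzyme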
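assay system = purified recombinant IMP-1 metallo-beta-lactamase enzyme | schedule = 15 min preincubation plus 25 min reaction at 25 °C | signal = Epi-absorbance fluorescence, 480 nm excitation, 530 nm emission | read-out basis = percent inhibition from optical density relative to buffer-blank wells | controls = IMP-1 with DMSO as 0%, enzyme-free DMSO as 100%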
ATG4B inh: blocks human ATG4B protease cleavage of LC3 substrate. 0.51% of 340,000 active. inhibition, % at 8.33 µM. ATG4B cleavage of LC3-PLA2, NBD-HPC fluorescence, 1 h. Q9Y4P1; in the data active = inhibition above about 40%
Target sequence (Q9Y4P1 whole entry, looked up): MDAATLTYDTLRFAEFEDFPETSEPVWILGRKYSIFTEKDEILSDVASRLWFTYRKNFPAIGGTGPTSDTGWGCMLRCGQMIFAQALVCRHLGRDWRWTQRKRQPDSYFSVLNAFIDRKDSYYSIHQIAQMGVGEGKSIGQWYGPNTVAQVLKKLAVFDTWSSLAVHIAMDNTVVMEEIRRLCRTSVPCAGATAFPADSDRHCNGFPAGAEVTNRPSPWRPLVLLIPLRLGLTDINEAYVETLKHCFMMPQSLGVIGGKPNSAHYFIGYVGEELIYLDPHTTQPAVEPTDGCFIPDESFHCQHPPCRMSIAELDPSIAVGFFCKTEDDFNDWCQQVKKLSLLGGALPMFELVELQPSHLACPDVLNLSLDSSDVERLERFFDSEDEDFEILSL
HKDC1 inhibitor: HKDC1 (human) hexokinase inhibition; Q2TB90; recombinant HKDC1, G6PDH/diaphorase resazurin coupled fluorescence; inhibition, % at 20 µM; 0.16% of 340,000 active; AID 493160;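 active = inhibition above about 35% when tested at 20 µM, limit read from the data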;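 also: plate controls were DMSO wells with enzyme for no effect and DMSO wells lacking enzyme for full effect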
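Material: recombinant HKDC1 hexokinase; Amount: HKDC1 at 5 µg/mL; Medium: Tris pH 8.0 buffer with MgCl2, Tween-20, BSA, BME; Schedule: 90 min reaction incubation at room temperature, dark; Technique: coupled resazurin fluorescence, excitation 525 nm, emission 613 nm.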
PvdQ acylase: blocks Pseudomonas aeruginosa PvdQ acylase activity. 0.063% of 340,000 active. inhibition, % at 10 µM. AID 488965. purified PvdQ acylase, fluorescence plate reader; in the data active = inhibition above about 30%, passing the limit was not always enough;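 also: 0% = vehicle neutral wells and 100% = reference inhibitor wells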
The depositor's hits bear a star.

Results for CCCCNC(=O)COC(=O)c1c2c(nc3ccccc13)/C(=C\c1cccs1)CC2 ?
ATG4B inh: -7; HKDC1 inhibitor: 3; PvdQ acylase: -12

What do the screens show for `Cc1nc2ccccc2c2oc(C(=O)N3CCC(C)CC3)cc12`?
VIM-2 inh: 11*; beta cell repl: 5; IMP-1 inhibitor: 0; ATG4B inh: -8; HKDC1 inhibitor: -2; PvdQ acylase: 1

How did Cc1c(C)c2ccc(OC(C)C(=O)NCc3ccccn3)cc2oc1=O (stereo not drawn) do in these assays?
VIM-2 inh: 0; beta cell repl: -1; IMP-1 inhibitor: -4; ATG4B inh: 1; HKDC1 inhibitor: -3; PvdQ acylase: -6

How did O=C(c1cc2c(=O)n3ccccc3nc2s1)N1CCN(Cc2ccccc2)CC1 do in these assays?
VIM-2 inh: 8.2*; beta cell repl: -3; IMP-1 inhibitor: -2; ATG4B inh: -3; HKDC1 inhibitor: 9; PvdQ acylase: -9

Results for Cc1cc(C)n(S(=O)(=O)c2ccc3oc(=O)ccc3c2)n1 ?
VIM-2 inh: 0; beta cell repl: 0; IMP-1 inhibitor: -1; ATG4B inh: -12; HKDC1 inhibitor: -5; PvdQ acylase: 16

Results for CC(C)c1ccc(NC2CCCN(C(=O)c3cccnc3)C2)cc1 (stereo not drawn) ?
VIM-2 inh: -3; beta cell repl: 0; IMP-1 inhibitor: -3; ATG4B inh: 24; HKDC1 inhibitor: 0; PvdQ acylase: -6

How did NC(=O)CC1Nc2cccc3cccc(c23)NC1=O (stereo not drawn) do in these assays?
VIM-2 inh: 8.1*; beta cell repl: -2; IMP-1 inhibitor: 9.1*; ATG4B inh: 2; HKDC1 inhibitor: 0; PvdQ acylase: 8

Results for COc1cccc(CNc2nc3ccccc3n2C(C)C)c1O ?
VIM-2 inh: -1; beta cell repl: -1; IMP-1 inhibitor: -2; ATG4B inh: 1; HKDC1 inhibitor: -4; PvdQ acylase: -2

What do the screens show for `COC(=O)c1cc(-c2ccc(Br)cc2)on1`?
VIM-2 inh: -2; beta cell repl: -2; IMP-1 inhibitor: -3; ATG4B inh: 3; HKDC1 inhibitor: -1; PvdQ acylase: 92*

What do the screens show for `O=S(=O)(c1ccc(Br)cc1Cl)N1CCN(CCO)CC1`?
VIM-2 inh: -5; beta cell repl: -2; IMP-1 inhibitor: -5; ATG4B inh: 9; HKDC1 inhibitor: 8; PvdQ acylase: -1

What do the screens show for `COc1ccc(CCN2C(=O)CC(C(C)c3ccccc3)C2=O)cc1OC` (stereo not drawn)?
VIM-2 inh: -1; beta cell repl: 0; IMP-1 inhibitor: 24*; ATG4B inh: -15; HKDC1 inhibitor: -7; PvdQ acylase: -4

Results for COc1ccc(NC(=O)CCCCC(=O)Nc2ccc(OC)cc2OC)c(OC)c1 ?
beta cell repl: 3; ATG4B inh: 3; HKDC1 inhibitor: -1; PvdQ acylase: 4

How did CCc1c(C)c(C#N)c2nc3ccccc3n2c1NCC1CCCO1 (stereo not drawn) do in these assays?
VIM-2 inh: 7.8*; beta cell repl: 3; IMP-1 inhibitor: -1; ATG4B inh: -14; HKDC1 inhibitor: 3; PvdQ acylase: -14

Results for c1ccc2c(Nc3ccc4c(c3)OCCO4)c3c(nc2c1)CCC3 ?
VIM-2 inh: 8.2*; beta cell repl: -4; IMP-1 inhibitor: -2; ATG4B inh: -4; HKDC1 inhibitor: -5; PvdQ acylase: 0

What do the screens show for `Cc1cc(Nc2ccc(O)cc2)n2c(nc3ccccc32)c1C#N`?
VIM-2 inh: 0; beta cell repl: -3; IMP-1 inhibitor: -2; ATG4B inh: 6; HKDC1 inhibitor: -1; PvdQ acylase: 7

How did COc1ccccc1Oc1ccc2c(c1)C(=O)N(c1ccc(Br)c3cccnc13)C2=O do in these assays?
VIM-2 inh: -1; beta cell repl: -4; IMP-1 inhibitor: 4.9*; ATG4B inh: -3; HKDC1 inhibitor: -6; PvdQ acylase: -1

How did CC(=O)c1ccc(N2CCN(S(=O)(=O)c3ccc4ccccc4c3)CC2)cc1 do in these assays?
beta cell repl: -2; ATG4B inh: -5; HKDC1 inhibitor: 5; PvdQ acylase: -9

Results for CCN(C(=O)c1nn(-c2ccc(OC)cc2)c(=O)c2c1c1ccccc1n2C)c1ccc(OC)cc1 ?
VIM-2 inh: 0; beta cell repl: 0; IMP-1 inhibitor: -4; ATG4B inh: -11; HKDC1 inhibitor: -3; PvdQ acylase: -10

How did CCOC(=O)CCCCCN1C(=O)c2cccc3cccc(c23)C1=O do in these assays?
VIM-2 inh: 5; beta cell repl: -2; IMP-1 inhibitor: 0; ATG4B inh: -2; HKDC1 inhibitor: -2; PvdQ acylase: 13

How did CN1CCN(CCCNC(=O)c2ccc(CSCc3cccc(Cl)c3)o2)CC1 do in these assays?
VIM-2 inh: 0; beta cell repl: -2; IMP-1 inhibitor: 6.8*; ATG4B inh: -2; HKDC1 inhibitor: -10

How did Cc1nn(CCCC(=O)NCCCN2CCN(C)CC2)c(=O)c2c1sc1ccccc12 do in these assays?
VIM-2 inh: 12*; beta cell repl: 1; IMP-1 inhibitor: -2; ATG4B inh: -2; HKDC1 inhibitor: -7; PvdQ acylase: -6

What do the screens show for `CCCN(CCC)CCCNC(=O)c1ccc2c(Cl)c3c(nc2c1)CCC3`?
VIM-2 inh: 9.6*; beta cell repl: -3; IMP-1 inhibitor: -3; ATG4B inh: -2; HKDC1 inhibitor: -4; PvdQ acylase: 7

What do the screens show for `CCOC(=O)C(Sc1ncnc2c1sc1nc(N3CCOCC3)c3c(c12)CCCC3)c1ccccc1` (stereo not drawn)?
VIM-2 inh: -6; IMP-1 inhibitor: 6.2*

How did COc1nc(NC(C)(C)C)nc(Oc2ccc(=O)n(C)n2)n1 do in these assays?
VIM-2 inh: -1; beta cell repl: 3; IMP-1 inhibitor: 0; ATG4B inh: -15; HKDC1 inhibitor: -4; PvdQ acylase: -3

Results for Nc1nc(NCCCN2CCOCC2)nc(Nc2cccc(F)c2)c1[N+](=O)[O-] ?
VIM-2 inh: 9.7*; beta cell repl: 4; IMP-1 inhibitor: -4; ATG4B inh: -4; HKDC1 inhibitor: 2; PvdQ acylase: 4

What do the screens show for `Cc1noc(C)c1NC(=O)N(C)C[C@H]1Oc2ccc(NC(=O)Nc3ccc(C(F)(F)F)cc3)cc2C(=O)N([C@H](C)CO)C[C@@H]1C`?
beta cell repl: -1; ATG4B inh: -10; HKDC1 inhibitor: -4; PvdQ acylase: -14

How did CCN(CC)C(=O)CSc1nc(N)c(C#N)c(-c2cccs2)c1C#N do in these assays?
VIM-2 inh: -1; beta cell repl: -1; IMP-1 inhibitor: -2; ATG4B inh: -10; HKDC1 inhibitor: 10; PvdQ acylase: -10

Results for CCOc1ccc(OCc2ccc(C(=O)N3CCCC(C)C3)cc2)cc1 (stereo not drawn) ?
VIM-2 inh: -2; beta cell repl: -4; IMP-1 inhibitor: -3; ATG4B inh: 38; HKDC1 inhibitor: 1; PvdQ acylase: 2
